{"source": "ChEMBL document CHEMBL3232879", "about": "“4,5,6,7-Tetrahydro-isoxazolo-[4,5-c]-pyridines as a new class of cytotoxic Hsp90 inhibitors” (Eur J Med Chem, 2014)", "key": {"Histone deacetylase 2": {"target": "Histone deacetylase 2 (Homo sapiens, UniProt Q92769)", "sequence (Q92769 whole entry)": "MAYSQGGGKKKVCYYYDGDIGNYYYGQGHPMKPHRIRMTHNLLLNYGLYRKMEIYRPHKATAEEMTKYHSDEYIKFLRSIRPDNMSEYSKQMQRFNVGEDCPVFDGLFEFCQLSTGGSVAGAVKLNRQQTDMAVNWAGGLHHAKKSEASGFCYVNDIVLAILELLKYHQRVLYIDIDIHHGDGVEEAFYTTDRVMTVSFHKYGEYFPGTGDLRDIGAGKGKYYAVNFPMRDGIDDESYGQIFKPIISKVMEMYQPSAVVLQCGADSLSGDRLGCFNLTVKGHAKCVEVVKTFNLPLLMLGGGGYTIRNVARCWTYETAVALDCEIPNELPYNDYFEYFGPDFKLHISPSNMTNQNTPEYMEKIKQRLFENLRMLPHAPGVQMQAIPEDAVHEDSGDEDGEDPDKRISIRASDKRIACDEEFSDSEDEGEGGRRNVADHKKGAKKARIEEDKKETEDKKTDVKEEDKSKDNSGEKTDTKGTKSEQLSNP", "assay": "Inhibition of human HDAC-2 using RHKK(Ac) as substrate"}, "Histone deacetylase 4": {"target": "Histone deacetylase 4 (Homo sapiens, UniProt P56524)", "sequence (P56524 whole entry)": "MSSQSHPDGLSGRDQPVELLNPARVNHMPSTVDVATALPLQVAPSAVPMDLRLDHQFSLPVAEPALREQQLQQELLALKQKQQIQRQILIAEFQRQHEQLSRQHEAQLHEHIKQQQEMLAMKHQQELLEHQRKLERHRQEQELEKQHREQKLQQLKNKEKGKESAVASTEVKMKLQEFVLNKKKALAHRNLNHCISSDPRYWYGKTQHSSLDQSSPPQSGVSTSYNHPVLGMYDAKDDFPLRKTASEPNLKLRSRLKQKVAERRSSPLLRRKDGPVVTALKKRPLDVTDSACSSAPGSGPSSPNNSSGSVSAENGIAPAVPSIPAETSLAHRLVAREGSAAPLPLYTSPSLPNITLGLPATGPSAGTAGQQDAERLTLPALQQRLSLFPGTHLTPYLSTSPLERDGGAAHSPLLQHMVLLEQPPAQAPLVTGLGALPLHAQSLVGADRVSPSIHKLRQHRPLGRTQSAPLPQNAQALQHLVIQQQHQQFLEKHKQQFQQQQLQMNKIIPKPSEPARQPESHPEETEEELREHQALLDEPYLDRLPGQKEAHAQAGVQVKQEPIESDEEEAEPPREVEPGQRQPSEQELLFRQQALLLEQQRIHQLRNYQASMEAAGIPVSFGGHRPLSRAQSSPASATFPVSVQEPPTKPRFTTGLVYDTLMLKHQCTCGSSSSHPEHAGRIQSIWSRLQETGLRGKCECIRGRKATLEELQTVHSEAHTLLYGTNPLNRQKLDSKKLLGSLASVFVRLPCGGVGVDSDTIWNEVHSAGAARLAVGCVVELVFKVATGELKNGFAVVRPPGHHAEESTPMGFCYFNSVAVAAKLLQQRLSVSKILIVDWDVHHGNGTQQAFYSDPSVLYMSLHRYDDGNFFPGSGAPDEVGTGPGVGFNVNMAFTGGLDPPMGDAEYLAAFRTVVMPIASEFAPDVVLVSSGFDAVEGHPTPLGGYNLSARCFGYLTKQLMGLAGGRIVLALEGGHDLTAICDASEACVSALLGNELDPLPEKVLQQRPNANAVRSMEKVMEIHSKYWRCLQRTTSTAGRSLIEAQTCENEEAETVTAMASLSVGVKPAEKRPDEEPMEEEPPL", "assay": "Inhibition of human HDAC-4 using RHKK(Ac) as substrate"}, "NCI-H460": {"system": "NCI-H460", "assay": "Cytotoxicity against human NCI-H460 cells assessed as growth inhibition after 72 hrs by sulforhodamine B assay", "type": "functional, cell-based", "conditions": "NCI-H460, 72 h", "how_it_was_run": "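Log-phase NCI-H460 cells seeded, drug added 24 h later, exposed 72 h. Survival read by sulforhodamine B staining. IC50 fitted by curve analysis as the concentration halving cell number relative to untreated controls.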"}, "Histone deacetylase 7": {"target": "T1, Histone deacetylase 7 (Homo sapiens, UniProt Q8WUI4)", "T1 sequence (Q8WUI4 whole entry)": "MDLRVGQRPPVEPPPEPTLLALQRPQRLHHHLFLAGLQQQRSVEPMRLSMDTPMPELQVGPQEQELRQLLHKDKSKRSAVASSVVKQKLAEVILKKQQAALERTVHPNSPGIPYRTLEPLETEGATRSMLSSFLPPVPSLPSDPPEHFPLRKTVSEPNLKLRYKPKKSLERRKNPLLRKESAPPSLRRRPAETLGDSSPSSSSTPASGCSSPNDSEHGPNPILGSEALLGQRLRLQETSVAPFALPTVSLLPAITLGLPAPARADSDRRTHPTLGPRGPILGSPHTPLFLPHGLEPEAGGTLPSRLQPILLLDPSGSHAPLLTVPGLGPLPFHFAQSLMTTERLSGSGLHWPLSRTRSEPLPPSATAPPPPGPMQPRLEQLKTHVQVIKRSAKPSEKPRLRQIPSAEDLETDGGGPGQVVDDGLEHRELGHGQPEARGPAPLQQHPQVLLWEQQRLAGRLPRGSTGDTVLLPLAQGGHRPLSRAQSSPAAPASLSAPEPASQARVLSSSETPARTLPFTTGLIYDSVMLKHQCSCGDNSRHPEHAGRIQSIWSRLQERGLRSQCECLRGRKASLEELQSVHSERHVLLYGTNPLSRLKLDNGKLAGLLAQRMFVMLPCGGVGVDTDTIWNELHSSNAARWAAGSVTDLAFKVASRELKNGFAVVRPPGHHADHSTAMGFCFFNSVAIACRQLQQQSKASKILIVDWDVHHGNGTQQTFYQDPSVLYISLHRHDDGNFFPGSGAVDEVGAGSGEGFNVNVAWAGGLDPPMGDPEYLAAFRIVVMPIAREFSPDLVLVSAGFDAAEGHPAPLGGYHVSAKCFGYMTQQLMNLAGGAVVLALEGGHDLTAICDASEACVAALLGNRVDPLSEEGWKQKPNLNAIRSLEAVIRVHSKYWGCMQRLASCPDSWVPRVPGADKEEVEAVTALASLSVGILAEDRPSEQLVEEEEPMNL", "assay": "Inhibition of human HDAC-7 using RHKK(Ac) as substrate"}, "Histone deacetylase 5": {"target": "Histone deacetylase 5 (Homo sapiens, UniProt Q9UQL6)", "sequence (Q9UQL6 whole entry)": "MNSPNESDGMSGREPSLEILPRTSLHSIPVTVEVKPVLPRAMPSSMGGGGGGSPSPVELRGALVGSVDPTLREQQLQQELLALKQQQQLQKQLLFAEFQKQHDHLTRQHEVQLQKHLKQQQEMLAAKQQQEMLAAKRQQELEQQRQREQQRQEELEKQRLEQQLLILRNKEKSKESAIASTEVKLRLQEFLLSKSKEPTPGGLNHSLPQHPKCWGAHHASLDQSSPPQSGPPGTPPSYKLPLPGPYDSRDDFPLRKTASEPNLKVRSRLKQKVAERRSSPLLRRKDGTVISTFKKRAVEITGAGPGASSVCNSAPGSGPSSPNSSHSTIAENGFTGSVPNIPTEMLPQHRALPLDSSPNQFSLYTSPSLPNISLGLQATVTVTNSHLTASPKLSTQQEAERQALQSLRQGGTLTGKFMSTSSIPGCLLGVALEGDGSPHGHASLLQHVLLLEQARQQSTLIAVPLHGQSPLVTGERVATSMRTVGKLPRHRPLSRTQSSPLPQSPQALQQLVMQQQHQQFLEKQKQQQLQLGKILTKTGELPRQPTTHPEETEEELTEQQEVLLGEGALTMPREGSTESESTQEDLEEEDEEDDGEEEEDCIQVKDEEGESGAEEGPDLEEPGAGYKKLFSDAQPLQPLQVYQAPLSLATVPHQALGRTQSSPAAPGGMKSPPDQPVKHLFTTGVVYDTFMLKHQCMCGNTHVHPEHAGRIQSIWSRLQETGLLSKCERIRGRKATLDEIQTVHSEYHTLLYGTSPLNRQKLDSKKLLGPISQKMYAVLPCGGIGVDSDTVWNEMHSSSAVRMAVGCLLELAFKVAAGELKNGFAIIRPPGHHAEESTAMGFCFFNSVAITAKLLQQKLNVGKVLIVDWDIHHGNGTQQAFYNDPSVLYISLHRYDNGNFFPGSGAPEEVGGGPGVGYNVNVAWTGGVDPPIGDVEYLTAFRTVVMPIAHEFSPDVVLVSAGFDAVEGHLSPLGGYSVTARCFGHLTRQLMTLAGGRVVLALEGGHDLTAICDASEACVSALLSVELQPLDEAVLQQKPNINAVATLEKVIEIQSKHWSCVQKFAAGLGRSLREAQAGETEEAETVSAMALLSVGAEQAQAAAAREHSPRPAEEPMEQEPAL", "assay": "Inhibition of human HDAC-5 using RHKK(Ac) as substrate"}, "[1]": {"target": "T2, Polyamine deacetylase HDAC10 (Homo sapiens, UniProt Q969S8)", "T2 sequence (Q969S8 whole entry)": "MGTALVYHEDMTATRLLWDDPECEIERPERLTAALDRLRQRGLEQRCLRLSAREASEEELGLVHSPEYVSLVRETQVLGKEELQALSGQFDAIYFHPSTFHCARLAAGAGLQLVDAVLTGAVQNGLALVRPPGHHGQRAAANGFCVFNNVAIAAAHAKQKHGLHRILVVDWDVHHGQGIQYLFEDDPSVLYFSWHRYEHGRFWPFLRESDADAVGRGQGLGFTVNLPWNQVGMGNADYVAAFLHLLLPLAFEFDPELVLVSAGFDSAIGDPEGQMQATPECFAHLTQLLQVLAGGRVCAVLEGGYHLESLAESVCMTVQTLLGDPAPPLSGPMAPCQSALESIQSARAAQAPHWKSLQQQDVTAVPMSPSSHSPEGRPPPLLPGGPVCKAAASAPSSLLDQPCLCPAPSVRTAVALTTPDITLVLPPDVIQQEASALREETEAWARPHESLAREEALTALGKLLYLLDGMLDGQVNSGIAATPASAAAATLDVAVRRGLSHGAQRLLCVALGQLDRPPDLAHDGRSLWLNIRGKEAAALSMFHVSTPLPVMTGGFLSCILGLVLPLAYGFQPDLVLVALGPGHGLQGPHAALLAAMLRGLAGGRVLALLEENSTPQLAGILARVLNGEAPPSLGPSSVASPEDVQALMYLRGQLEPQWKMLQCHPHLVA", "assay": "Inhibition of human HDAC-10 using RHKK(Ac) as substrate"}}, "data": [{"smiles": "CC(C)c1cc(C(=O)N2CCc3onc(C(=O)NCCCCCCC(=O)NO)c3C2)c(O)cc1O", "values": [{"measurement": "IC50", "setting": "Histone deacetylase 2", "result": 9.49, "unit": "µM"}, {"measurement": "IC50", "setting": "Histone deacetylase 4", "result": 75.9, "unit": "µM"}, {"measurement": "IC50", "setting": "NCI-H460", "result": 3.9, "unit": "µM"}, {"measurement": "IC50", "setting": "Histone deacetylase 7", "result": 2510, "unit": "nM"}, {"measurement": "IC50", "setting": "Histone deacetylase 5", "result": 1580, "unit": "nM"}, {"measurement": "IC50", "setting": "[1]", "result": 886, "unit": "nM"}]}]}
